Measured values: ChEMBL document CHEMBL3627680, “An unprecedented dual antagonist and agonist of human Transglutaminase 2” (Bioorg Med Chem Lett, 2015)
Where a chain is given by its changes, count along the chain named. One block for each compound: values may come before it. The source made the active and inactive calls. The rule behind the calls is not given here.

Key:
[1] = target: T1, Protein-glutamine gamma-glutamyltransferase (Homo sapiens, UniProt P21980); assay: Non-competitive inhibition of recombinant human TG2 V224 mutant deamidation activity using Cbz-Gln-Gly as substrate preincubated for 30 mins followed by substrate addition by GDH-coupled assay in presence of 5 mM Ca2+
Summary of the method: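 V224 TG2 (0.5 μM) deamidation by GDH-coupled assay at 5 mM Ca2+. Rates measured across substrate concentrations at several inhibitor levels. Mode and Ki derived by Michaelis-Menten and Lineweaver-Burk analysis.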

[2] = target: T2, Protein-glutamine gamma-glutamyltransferase (Homo sapiens) (UniProt P21980); assay: Activation of extracellular TG2 transamidating activity in human WI38 cells assessed as incorporation of 5-BP into fibronectin at 1 uM preincubated for 30 mins followed by 5-BP addition measured after 3 hrs by DAPI staining-based confocal fluorescence microscopic analysis; format: cell-based; conditions: WI-38
T2 sequence (whole entry): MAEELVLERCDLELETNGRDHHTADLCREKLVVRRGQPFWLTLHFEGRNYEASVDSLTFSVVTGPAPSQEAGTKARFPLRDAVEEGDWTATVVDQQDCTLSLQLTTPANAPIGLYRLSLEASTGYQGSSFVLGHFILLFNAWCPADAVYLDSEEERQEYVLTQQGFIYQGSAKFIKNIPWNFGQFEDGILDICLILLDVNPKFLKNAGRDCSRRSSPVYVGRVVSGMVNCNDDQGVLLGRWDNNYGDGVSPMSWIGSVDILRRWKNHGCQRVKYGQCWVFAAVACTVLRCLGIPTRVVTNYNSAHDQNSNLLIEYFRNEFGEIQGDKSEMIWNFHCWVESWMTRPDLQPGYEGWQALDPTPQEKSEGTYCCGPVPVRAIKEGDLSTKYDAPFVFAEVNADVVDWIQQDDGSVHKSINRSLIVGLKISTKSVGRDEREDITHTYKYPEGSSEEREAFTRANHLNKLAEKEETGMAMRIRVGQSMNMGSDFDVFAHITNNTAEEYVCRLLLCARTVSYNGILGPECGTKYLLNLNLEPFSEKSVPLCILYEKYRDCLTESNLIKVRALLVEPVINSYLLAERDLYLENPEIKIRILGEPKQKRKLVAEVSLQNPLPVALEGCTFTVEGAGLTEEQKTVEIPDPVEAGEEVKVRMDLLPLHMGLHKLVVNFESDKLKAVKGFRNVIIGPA
Summary of the method: (§1)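 WI-38 fibroblasts grown to confluence, pre-incubated 30 min with vehicle (1% DMSO) or compound, then incubated with 200 μM 5-(biotinamido)-pentylamine for 3 h. Cells fixed and stained to image 5-BP incorporation into extracellular matrix proteins as a measure of TG2 transamidation. Five images sampled per well.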

[3] = target: T2, Protein-glutamine gamma-glutamyltransferase (Homo sapiens); assay: Activation of extracellular TG2 transamidating activity in human WI38 cells assessed as incorporation of 5-BP into fibronectin at 10 uM preincubated for 30 mins followed by 5-BP addition measured after 3 hrs by DAPI staining-based confocal fluorescence microscopic analysis; format: cell-based; conditions: WI-38; summary of the method: as §1
[4] = test system: Protein-glutamine gamma-glutamyltransferase (Homo sapiens), P21980 [UNDEFINED MUTATION]; assay: Activation of recombinant human TG2 V224 mutant deamidation activity using Cbz-Gln-Gly as substrate at 25 uM preincubated for 30 mins followed by substrate addition by GDH-coupled assay in presence of 0.6 mM Ca2+
[5] = test system: Protein-glutamine gamma-glutamyltransferase (Homo sapiens), P21980 [UNDEFINED MUTATION]; assay: Effect on open state of recombinant human TG2 V224 mutant at 500 uM after 1 hr by native PAGE analysis in presence of 1 mM MgCl2
[6] = target: T1, Protein-glutamine gamma-glutamyltransferase; assay: Competitive inhibition of recombinant human TG2 V224 mutant deamidation activity using Cbz-Gln-Gly as substrate preincubated for 30 mins followed by substrate addition by Lineweaver-Burk plot analysis in presence of 5 mM Ca2+
Summary of the method: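 Deamidation of Cbz-Gln-Gly by the V224 allele of human TG2 (0.5 μM) was read by a GDH-coupled assay at 5 mM Ca2+. Michaelis-Menten data were collected at several inhibitor levels, and Ki was derived from Lineweaver-Burk analysis.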

[7] = test system: Protein-glutamine gamma-glutamyltransferase (Homo sapiens), P21980 [UNDEFINED MUTATION]; assay: Effect on closed state of recombinant human TG2 V224 mutant at 500 uM after 1 hr by native PAGE analysis in presence of 1 mM MgCl2
[8] = test system: Protein-glutamine gamma-glutamyltransferase (Homo sapiens), P21980 [UNDEFINED MUTATION]; assay: Inhibition of human TG2 E396Q/N398S/D400N mutant deamidation activity using Cbz-Gln-Gly as substrate preincubated for 30 mins followed by substrate addition by GDH-coupled assay in presence of 5 mM Ca2+
[9] = target: T2, Protein-glutamine gamma-glutamyltransferase (Homo sapiens); assay: Inhibition of wild type human TG2 at 15 uM in presence of 5 mM Ca2+
Summary of the method: (§2)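 GDH-coupled deamidation with wild-type or truncated (1-466) TG2 at 0.5 μM enzyme and 5 mM Ca2+. Activity normalized to each protein's own maximum.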

[10] = test system: Protein-glutamine gamma-glutamyltransferase (Homo sapiens), P21980 [UNDEFINED MUTATION]; assay: Inhibition of human TG2 E447Q/E451Q/E452Q/E454Q mutant deamidation activity using Cbz-Gln-Gly as substrate preincubated for 30 mins followed by substrate addition by GDH-coupled assay in presence of 5 mM Ca2+
[11] = test system: T3, Protein-glutamine gamma-glutamyltransferase (Homo sapiens), P21980 [R580A]; assay: Activation of recombinant human TG2 R580A mutant deamidation activity using Cbz-Gln-Gly as substrate at 10 uM preincubated for 30 mins followed by substrate addition by GDH-coupled assay in presence of 3 mM Ca2+/500 uM GMP-PNP
T3 sequence (whole entry): T2 sequence (whole entry) with R580A
Summary of the method: (§3)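 GDH-coupled deamidation assay comparing wild-type and R580A TG2 at 0.5 μM enzyme and 3 mM Ca2+, with and without GMP-PNP.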

[12] = test system: Protein-glutamine gamma-glutamyltransferase (Homo sapiens), P21980 [UNDEFINED MUTATION]; assay: Activation of recombinant human TG2 V224 mutant deamidation activity using Cbz-Gln-Gly as substrate preincubated for 30 mins followed by substrate addition by GDH-coupled assay in presence of 0.5 to 0.7 mM Ca2+
[13] = test system: Protein-glutamine gamma-glutamyltransferase (Homo sapiens), P21980 [UNDEFINED MUTATION]; assay: Effect on open state of recombinant human TG2 V224 mutant at 100 uM after 1 hr by native PAGE analysis
[14] = target: T2, Protein-glutamine gamma-glutamyltransferase (Homo sapiens); assay: Inhibition of wild type human TG2 deamidation activity using Cbz-Gln-Gly as substrate preincubated for 30 mins followed by substrate addition by GDH-coupled assay in presence of 5 mM Ca2+; summary of the method: as §2
[15] = target: T2, Protein-glutamine gamma-glutamyltransferase (Homo sapiens); assay: Inhibition of human TG2 truncated (1 to 466 amino acid residues) mutant at 15 uM in presence of 5 mM Ca2+; summary of the method: as §2
[16] = test system: T3, Protein-glutamine gamma-glutamyltransferase (Homo sapiens), P21980 [R580A]; assay: Inhibition of recombinant human TG2 R580A mutant deamidation activity using Cbz-Gln-Gly as substrate at 10 uM preincubated for 30 mins followed by substrate addition by GDH-coupled assay in presence of 3 mM Ca2+; summary of the method: as §3
[17] = test system: Protein-glutamine gamma-glutamyltransferase (Homo sapiens), P21980 [UNDEFINED MUTATION]; assay: Effect on closed state of recombinant human TG2 V224 mutant at 100 uM after 1 hr by native PAGE analysis
[18] = test system: Protein-glutamine gamma-glutamyltransferase (Homo sapiens), P21980 [UNDEFINED MUTATION]; assay: Activation of recombinant human TG2 V224 mutant deamidation activity using Cbz-Gln-Gly as substrate at 15 uM preincubated for 30 mins followed by substrate addition by GDH-coupled assay in presence of 0.6 mM Ca2+
[19] = test system: Protein-glutamine gamma-glutamyltransferase (Homo sapiens), P21980 [UNDEFINED MUTATION]; assay: Activation of recombinant human TG2 V224 mutant transamidating activity assessed as 5-BP incorporation into immobilized N-N-dimethylcasein at 15 uM preincubated for 30 mins followed by 5-BP addition measured after 1 hr by streptavidin-based microtiter plate assay in presence of 0.6 mM Ca2+/100 uM GMP-PNP
Summary of the method: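 Transamidation microtiter assay: 5-BP incorporated into immobilized N,N-dimethylcasein by V224 TG2 at 0.6 mM Ca2+ plus 100 μM GMP-PNP, with incorporated biotin quantified with streptavidin.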

Structure (SMILES): O=C(/C=C1/C(=O)N(c2ccccc2)c2cccc(Cl)c21)c1cccnc1
Activity [4]: Active
Ki [1]: 9.1 µM

Structure (SMILES): Nc1nc2c(ncn2[C@@H]2O[C@H](COP(=O)(O)OP(=O)(O)NP(=O)(O)O)[C@@H](O)[C@H]2O)c(=O)[nH]1 [PHOSPHOAMINOPHOSPHONIC ACID GUANYLATE ESTER]
Activity [5]: inactive
Ki [6]: 27 µM
Activity [7]: inactive

Second part, the compound after the results:

Ki [1]: 86 µM
Structure (SMILES): O=C1Nc2ccccc2/C1=C\C(=O)c1cccnc1

Activity [2]: Active
Ki [1]: 47 µM
Activity [3]: inactive
Structure (SMILES): O=C1Nc2cccc(Cl)c2/C1=C\C(=O)c1ccc(Cl)cc1

inhibition [8]: Active
inhibition [9]: Active
Activity [2]: Active
inhibition [10]: inactive
Activity [11]: Active
Activity [12]: Active
Activity [13]: inactive
inhibition [14]: Active
inhibition [15]: Active
inhibition [16]: Active
Activity [17]: inactive
Activity [18]: Active
Activity [19]: Active
Ki [1]: 3.3 µM
Activity [3]: inactive
Structure (SMILES): COc1ccccc1C(=O)/C=C1/C(=O)Nc2cccc(Cl)c21
